Results pooled from the literature.
Compare with care: the assays were run in different laboratories.
Cell line: HCT-116
Effect on: cell growth or viability

The IC50 of `COc1nc(NCc2cn(-c3ccc(C(=O)Nc4ccccc4)cc3)nn2)nc(OC)n1` is reported as 0.00087 µM (MTT; 72 h).
`Cc1ccc(-c2cc(-c3ccc(Cl)c(F)c3)c3c(=O)n(C)c(=O)n(C)c3n2)cc1` gave an IC50 of 21.4 µM (MTT; 48 h).
`COc1nc(NCc2cn(-c3ccc(NC(=O)c4ccc(C)cc4)cc3)nn2)nc(OC)n1` has an IC50 of 0.0599 µM (MTT; 72 h).
The IC50 of `COc1cc2ncnc(Nc3ccc4c(c3)/C(=C/c3cccc(Cl)c3)C(=O)N4C)c2cc1OC` is reported as 8.36 µM (MTT).
For `COc1ccc(-c2cc(-c3ccccc3Cl)c3c(=O)[nH]c(=O)[nH]c3n2)cc1`, the IC50 was 13.4 µM (MTT; 48 h).
`Cc1nc(Nc2ccc3c(c2)CC(=O)N3)c2ccccc2n1` gave an IC50 of 12.3 µM (MTT).
For `C=CC(=O)c1cccnc1Nc1cc(C(F)(F)F)ccc1OC`, the GI50 was 12.3 µM (CCK-8; 72 h).
For `CC(=NNC(=O)COc1ccc2c(C)c(Cc3ccccc3)c(=O)oc2c1C)c1ccc(Br)cc1`, the viability was 33.6% (MTT; 100 µg/mL).
`COc1nc(NCc2cn(-c3ccc(NC(=O)c4ccc([N+](=O)[O-])cc4)cc3)nn2)nc(OC)n1` gave an IC50 of 0.0578 µM (MTT; 72 h).
The IC50 of `COc1ccc(-c2cc(-c3ccc(C)cc3)nc3c2c(=O)n(C)c(=O)n3C)cc1OC` is reported as 20.8 µM (MTT; 48 h).
The GI50 of `C=CC(=O)c1cccnc1Nc1cc(C(F)(F)F)ccc1OCc1ccccc1` is reported as 8.72 µM (CCK-8; 72 h).
For `C=CC(=O)NC1CCN(c2ncc3ncnc(Nc4ccc(Oc5ccc6c(c5)ncn6C)c(C)c4)c3n2)CC1`, the EC50 was 2.6 µM.
The IC50 of `COc1ccc(-c2cc(-c3ccc(Br)cc3)c3c(=O)[nH]c(=O)[nH]c3n2)cc1` is reported as 7.88 µM (MTT; 48 h).
`COc1nc(NCc2cn(-c3ccc(C(=O)Nc4ccc(C)cc4)cc3)nn2)nc(OC)n1` gave an IC50 of 0.0276 µM (MTT; 72 h).
With `Cc1ccc(-c2cc(-c3ccc(N(C)C)cc3)c3c(=O)[nH]c(=O)[nH]c3n2)cc1` the IC50 was 7.66 µM (MTT; 48 h).
For `Cc1nc(Nc2ccc3c(c2)C(C)(C)C(=O)N3)c2ccccc2n1`, the IC50 was > 50 µM (MTT).
With `COc1nc(NCc2cn(-c3ccc(C(=O)Nc4ccc(F)cc4)cc3)nn2)nc(OC)n1` the IC50 was 0.0341 µM (MTT; 72 h).
With `Cc1nc(Nc2ccc3c(c2)/C(=C/c2ccccc2C)C(=O)N3)c2ccccc2n1` the IC50 was 9.25 µM (MTT).
`COc1ccc(-c2cc(-c3ccc(C)cc3)nc3[nH]c(=O)[nH]c(=O)c23)cc1OC` has an IC50 of 19 µM (MTT; 48 h).
`COc1ccc(C(=O)Nc2ccc(-n3cc(CNc4nc(OC)nc(OC)n4)nn3)cc2)cc1` has an IC50 of 0.0595 µM (MTT; 72 h).
`Cc1ccc(-c2cc(-c3ccc(Cl)cc3)c3c(=O)n(C)c(=O)n(C)c3n2)cc1` has an IC50 of 5.87 µM (MTT; 48 h).
`COc1ccc(NC(=O)c2ccc(-n3cc(CNc4nc(OC)nc(OC)n4)nn3)cc2)cc1` has an IC50 of 0.0123 µM (MTT; 72 h).
With `COc1cc2ncnc(N(C)c3ccc4c(c3)/C(=C/c3cccc(Cl)c3)C(=O)N4C)c2cc1OC` the IC50 was 7.52 µM (MTT).
For `COc1cccc2c1C(=O)c1c(O)c3c(c(O)c1C2=O)C[C@@](O)(C(=O)CO)C[C@@H]3O[C@H]1C[C@H](N)[C@H](O)[C@H](C)O1`, the IC50 was 0.83 µM (MTT; 72 h).
For `COc1ccc(-c2cc(-c3cccc(Br)c3)c3c(=O)[nH]c(=O)[nH]c3n2)cc1`, the IC50 was 9.77 µM (MTT; 48 h).
`COc1cc2ncnc(Nc3ccc4c(c3)/C(=C/c3ccccc3)C(=O)N4)c2cc1OC` has an IC50 of 25.7 µM (MTT).
